Results from ChEMBL document CHEMBL1129660, “Studies on 6-aminoquinolones: synthesis and antibacterial evaluation of 6-amino-8-methylquinolones” (J Med Chem, 1996).
In brackets after ≈: the same amount, converted by molar mass.

Experiments:
Assay type in all cases: functional
[1] = test system: Staphylococcus aureus; experiment: Antibacterial activity against Staphylococcus aureus MPR 5
In short: (§1)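 MICs (µg/mL) determined by conventional agar dilution against a panel of eight Gram-negative and five Gram-positive reference strains.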

[2] = test system: Staphylococcus epidermidis; experiment: Antibacterial activity tested against Staphylococcus epidermidis HCF Berset C; in short: as §1
[3] = test system: Escherichia coli; experiment: Antibacterial activity tested against Escherichia coli ATCC 8739; in short: as §1
[4] = test system: Pseudomonas aeruginosa; experiment: Antibacterial activity tested against P. ae (Pseudomonas aeruginosa) ATCC 9027; in short: as §1
[5] = test system: Enterococcus faecalis; experiment: Antibacterial activity tested against Streptococcus faecalis LEP Br; in short: as §1
[6] = test system: Proteus vulgaris; experiment: Antibacterial activity tested against Proteus vulgaris CNUR 5; in short: as §1
[7] = test system: Staphylococcus epidermidis; experiment: Antibacterial activity tested against Staphylococcus epidermidis CPHL A2; in short: as §1
[8] = test system: Enterobacter cloacae; experiment: Antibacterial activity tested against Enterobacter cloacae OMNFI 174
[9] = test system: Klebsiella pneumoniae; experiment: Antibacterial activity tested against Klebsiella pneumoniae (Klebsiella pneumoniae) ATCC 10031; in short: as §1
[10] = test system: Staphylococcus aureus; experiment: Antibacterial activity against Staphylococcus aureus ATCC 6538; in short: as §1
[11] = Geometric mean of antibacterial activity (Gram -ve bacteria) of the compound
In short: (§2)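 Geometric means calculated from agar-dilution MICs (µg/mL), taken separately across the five Gram-positive and the eight Gram-negative panel strains.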

[12] = test system: Bacteria; experiment: Geometric mean of antibacterial activity (Gram +ve bacteria) of the compound; in short: as §2
[13] = test system: Providencia stuartii; experiment: Antibacterial activity tested against Providencia stuartii CNUR 5; in short: as §1
[14] = test system: Shigella; experiment: Antibacterial activity tested against Shigella enteritidis; in short: as §1
[15] = test system: Escherichia coli; experiment: Antibacterial activity tested against Escherichia coli ISF 432; in short: as §1

| Structure (SMILES) | MIC [1] | MIC [2] | MIC [3] | MIC [5] | MIC [6] | MIC [7] | MIC [8] | MIC [9] | MIC [10] | MIC [13] | MIC [14] | MIC [15] | MIC [4] | Geometric mean [11] | Geometric mean [12] |
| --- | --- | --- | --- | --- | --- | --- | --- | --- | --- | --- | --- | --- | --- | --- | --- |
| Cc1c(N2CCCCC2)c(F)cc2c(=O)c(C(=O)O)cn(C3CC3)c12 | 0.03 µg/mL (≈ 0.0871 µM) | 0.03 µg/mL (≈ 0.0871 µM) | 0.125 µg/mL (≈ 0.363 µM) | 0.25 µg/mL (≈ 0.726 µM) | 2 µg/mL (≈ 5.81 µM) | 0.03 µg/mL (≈ 0.0871 µM) | 16 µg/mL (≈ 46.5 µM) | 0.125 µg/mL (≈ 0.363 µM) | 0.03 µg/mL (≈ 0.0871 µM) | 2 µg/mL (≈ 5.81 µM) | 0.5 µg/mL (≈ 1.45 µM) | 0.03 µg/mL (≈ 0.0871 µM) | 1 µg/mL (≈ 2.9 µM) | 0.591 | 0.046 |
| Cc1c(N2CCN(C)CC2)c(N)cc2c(=O)c(C(=O)O)cn(-c3ccc(O)cc3)c12 | 16 µg/mL (≈ 39.2 µM) | 16 µg/mL (≈ 39.2 µM) | 0.125 µg/mL (≈ 0.306 µM) | 64 µg/mL (≈ 157 µM) | > 128 µg/mL | 8 µg/mL (≈ 19.6 µM) | 8 µg/mL (≈ 19.6 µM) | 0.25 µg/mL (≈ 0.612 µM) | 16 µg/mL (≈ 39.2 µM) | 8 µg/mL (≈ 19.6 µM) | 4 µg/mL (≈ 9.79 µM) | 0.125 µg/mL (≈ 0.306 µM) | 8 µg/mL (≈ 19.6 µM) | 2.378 | 18.37 |
| Cc1c(N2CCC(C)CC2)c(N(C)C)cc2c(=O)c(C(=O)O)cn(C3CC3)c12 | 16 µg/mL (≈ 41.7 µM) | 8 µg/mL (≈ 20.9 µM) | 64 µg/mL (≈ 167 µM) | 32 µg/mL (≈ 83.4 µM) | 64 µg/mL (≈ 167 µM) | 32 µg/mL (≈ 83.4 µM) | 64 µg/mL (≈ 167 µM) | 64 µg/mL (≈ 167 µM) | 64 µg/mL (≈ 167 µM) | 64 µg/mL (≈ 167 µM) | 64 µg/mL (≈ 167 µM) | 64 µg/mL (≈ 167 µM) | 64 µg/mL (≈ 167 µM) | 64 | 24.251 |
| Cc1c(N2CCN(C)CC2)c(N)cc2c(=O)c(C(=O)O)cn(-c3ccc(F)cc3)c12 | 128 µg/mL (≈ 312 µM) | 128 µg/mL (≈ 312 µM) | 1 µg/mL (≈ 2.44 µM) | 128 µg/mL (≈ 312 µM) | > 128 µg/mL | 128 µg/mL (≈ 312 µM) | 16 µg/mL (≈ 39 µM) | 1 µg/mL (≈ 2.44 µM) | 64 µg/mL (≈ 156 µM) | 16 µg/mL (≈ 39 µM) | 16 µg/mL (≈ 39 µM) | 1 µg/mL (≈ 2.44 µM) | 128 µg/mL (≈ 312 µM) | 9.513 | 111.43 |
| CC1CN(c2cc3c(cc2N)c(=O)c(C(=O)O)cn3C2CC2)CCS1 (stereo not given) | 0.5 µg/mL (≈ 1.39 µM) | 2 µg/mL (≈ 5.56 µM) | 0.03 µg/mL (≈ 0.0835 µM) | 8 µg/mL (≈ 22.3 µM) | 128 µg/mL (≈ 356 µM) | 1 µg/mL (≈ 2.78 µM) | 0.5 µg/mL (≈ 1.39 µM) | 0.03 µg/mL (≈ 0.0835 µM) | 0.5 µg/mL (≈ 1.39 µM) | 1 µg/mL (≈ 2.78 µM) | 0.5 µg/mL (≈ 1.39 µM) | 0.03 µg/mL (≈ 0.0835 µM) | 2 µg/mL (≈ 5.56 µM) | 0.451 | 1.32 |
| CN1CCN(c2cc3c(cc2N)c(=O)c(C(=O)O)cn3-c2ccc(F)cc2)CC1 | 4 µg/mL (≈ 10.1 µM) | 8 µg/mL (≈ 20.2 µM) | 0.125 µg/mL (≈ 0.315 µM) | 64 µg/mL (≈ 161 µM) | 128 µg/mL (≈ 323 µM) | 8 µg/mL (≈ 20.2 µM) | 4 µg/mL (≈ 10.1 µM) | 0.125 µg/mL (≈ 0.315 µM) | 8 µg/mL (≈ 20.2 µM) | 4 µg/mL (≈ 10.1 µM) | 4 µg/mL (≈ 10.1 µM) | 0.125 µg/mL (≈ 0.315 µM) | 8 µg/mL (≈ 20.2 µM) | 1.834 | 10.556 |
| CC1CN(c2cc3c(cc2N)c(=O)c(C(=O)O)cn3C2CC2)CCN1 (stereo not given) | 16 µg/mL (≈ 46.7 µM) | 4 µg/mL (≈ 11.7 µM) | 0.03 µg/mL (≈ 0.0876 µM) | 32 µg/mL (≈ 93.5 µM) | 32 µg/mL (≈ 93.5 µM) | 4 µg/mL (≈ 11.7 µM) | 0.25 µg/mL (≈ 0.73 µM) | 0.03 µg/mL (≈ 0.0876 µM) | 16 µg/mL (≈ 46.7 µM) | 16 µg/mL (≈ 46.7 µM) | 0.25 µg/mL (≈ 0.73 µM) | 0.03 µg/mL (≈ 0.0876 µM) | 2 µg/mL (≈ 5.84 µM) | 0.451 | 10.556 |

More lines, main results first:

| MIC [1] | MIC [2] | MIC [3] | MIC [5] | MIC [6] | MIC [7] | MIC [8] | MIC [9] | MIC [10] | MIC [13] | MIC [14] | MIC [15] | Structure (SMILES) | MIC [4] | Geometric mean [11] | Geometric mean [12] |
| --- | --- | --- | --- | --- | --- | --- | --- | --- | --- | --- | --- | --- | --- | --- | --- |
| 0.125 µg/mL (≈ 0.352 µM) | 0.2 µg/mL (≈ 0.563 µM) | 2 µg/mL (≈ 5.63 µM) | 2 µg/mL (≈ 5.63 µM) | 32 µg/mL (≈ 90 µM) | 0.25 µg/mL (≈ 0.703 µM) | 1 µg/mL (≈ 2.81 µM) | 0.03 µg/mL (≈ 0.0844 µM) | 0.125 µg/mL (≈ 0.352 µM) | 0.5 µg/mL (≈ 1.41 µM) | 1 µg/mL (≈ 2.81 µM) | 0.03 µg/mL (≈ 0.0844 µM) | Cc1c(N2CCCCCC2)c(N)cc2c(=O)c(C(=O)O)cn(C3CC3)c12 | 4 µg/mL (≈ 11.3 µM) | 0.763 | 0.275 |
| 0.06 µg/mL (≈ 0.162 µM) | 0.125 µg/mL (≈ 0.337 µM) | 0.06 µg/mL (≈ 0.162 µM) | 1 µg/mL (≈ 2.69 µM) | 16 µg/mL (≈ 43.1 µM) | 0.06 µg/mL (≈ 0.162 µM) | 1 µg/mL (≈ 2.69 µM) | 0.03 µg/mL (≈ 0.0808 µM) | 0.06 µg/mL (≈ 0.162 µM) | 0.5 µg/mL (≈ 1.35 µM) | 1 µg/mL (≈ 2.69 µM) | 0.03 µg/mL (≈ 0.0808 µM) | Cc1c(N2CC(C)OC(C)C2)c(N)cc2c(=O)c(C(=O)O)cn(C3CC3)c12 (stereo not given) | 4 µg/mL (≈ 10.8 µM) | 0.451 | 0.122 |
| > 128 µg/mL | > 128 µg/mL | 1 µg/mL (≈ 2.95 µM) | > 128 µg/mL | > 128 µg/mL | > 128 µg/mL | > 128 µg/mL | 1 µg/mL (≈ 2.95 µM) | > 128 µg/mL | > 128 µg/mL | > 128 µg/mL | 1 µg/mL (≈ 2.95 µM) | Cc1c(N2CC=CCC2)c(N)cc2c(=O)c(C(=O)O)cn(C3CC3)c12 | > 128 µg/mL | 20.749 | 128 |
| 1 µg/mL (≈ 2.7 µM) | 2 µg/mL (≈ 5.4 µM) | 0.06 µg/mL (≈ 0.162 µM) | 16 µg/mL (≈ 43.2 µM) | 8 µg/mL (≈ 21.6 µM) | 1 µg/mL (≈ 2.7 µM) | 0.5 µg/mL (≈ 1.35 µM) | 0.03 µg/mL (≈ 0.081 µM) | 1 µg/mL (≈ 2.7 µM) | 2 µg/mL (≈ 5.4 µM) | 0.25 µg/mL (≈ 0.675 µM) | 0.03 µg/mL (≈ 0.081 µM) | Cc1c(N2CC(C)NC(C)C2)c(N)cc2c(=O)c(C(=O)O)cn(C3CC3)c12 (stereo not given) | 2 µg/mL (≈ 5.4 µM) | 0.348 | 2 |
